The text below walks through data of ChEMBL document CHEMBL1127474, “Synthesis and antifungal activity of novel cationic pneumocandin B(o) derivatives” (J Med Chem, 1994).

Common to all, as to format: functional
Experiment [1] relates to Candida albicans. Description: In vitro concentration causing 50% inhibition of beta-(1,3)-D-glucan synthesis in a Candida albicans (MY 1208) membrane assay.
The test system of experiment [2] is Mus musculus. Description: In vivo minimum dose administered intraperitoneally b.i.d. which decreases Candida albicans (MY 1055) colony forming units by 99.9% in target organ kidney assay. The gist of the method: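 Target organ kidney assay in congenitally immunodeficient DBA/2 mice infected with C. albicans MY1055 and dosed ip twice daily. Kidney CFU/g is compared with untreated controls, and ED99.9 is the lowest dose giving a 99.9% reduction.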

Experiment [3] concerns Candida tropicalis. Briefly: In vitro minimum fungicidal concentration (MFC) against Candida tropicalis (MY 1012). The gist of the method:
(§1)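 Whole-cell broth microdilution assay against reference and clinical Candida isolates; the MFC is the median of at least four duplicate determinations.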

Experiment [4] deals with Candida parapsilosis. Briefly: In vitro minimum fungicidal concentration (MFC) against Candida parapsilosis (MY 1010). The note with it: Lodderomyces parapsilosis. The gist of the method: as §1
The subject of experiment [5] is Kluyveromyces marxianus. Briefly: In vitro minimum fungicidal concentration (MFC) against Candida pseudotropicalis (MY 2099). Summed up:
as §1

The test system of experiment [6] is Candida albicans. Description: In vitro minimum fungicidal concentration (MFC) against Candida albicans (MY 1055). The gist of the method:
as §1

For experiment [7], the system named is Rattus norvegicus. Briefly: In vivo minimum dose administered subcutaneously b.i.d. which decreases the lung cyst count by 90% using PCP model in dexamethasone-immunosuppressed rats. The gist of the method: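 Acute Pneumocystis carinii pneumonia model in dexamethasone-immunosuppressed Sprague-Dawley rats dosed sc twice daily for 4 days. Lung cyst counts are compared with untreated controls, and ED90 is the lowest dose giving a 90% reduction.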

Experiment [8] has as its system Mus musculus. Briefly: In vivo dose administered ip bid on days 0-4 which increases the 28-day survival rate of Aspergillus fumigatus by 50%. The note with it: 672 h. Summed up:
(§2)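 DBA/2 mice with disseminated A. fumigatus (MF5668) infection; compound given ip twice daily on days 0–4. Survival followed for 28 days; ED50 taken as the dose that raises the 28-day survival rate by 50%.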

The subject of experiment [9] is Candida albicans. Briefly: In vitro minimum fungicidal concentration (MFC) against Candida albicans (MY 1208). The note with it: in the assay text read “MY 1028” for “MY 1208”. The gist of the method: as §1
The test system of experiment [10] is Mus musculus. Briefly: In vivo dose administered intraperitoneally bid on days 0-4 which increases the 28-day survival rate of Aspergillus fumigatus by 50%. Conditions: ip, 672 h. Summed up:
as §2

pIC50: −log10 of the molar value. Values after ≈ are worked out from the molar mass of the structure shown. *1 amine or outer side, *2 acyl side, *3 side chain or, on linkers, in order; H or OH if unused. Where a SMILES comes first, the peptide text is derived from it. Bridges are numbered along the chain shown (N, C = ends). [ ]: non-standard residue; d: D form. The star is where a group is joined. Orn(4R-OH,5R-OH) = O=C([C@H](C[C@@H](O)[C@@H](O)N[*:3])N[*:1])[*:2]; hTyr(3S-OH,4S-OH) = N[C@H](C(=O)O)[C@H](O)[C@@H](O)c1ccc(O)cc1; Gln(3R-OH) = NC(=O)C[C@@H](O)[C@H](N)C(=O)O; Orn(3R-OH) = NCC[C@@H](O)[C@H](N)C(=O)O; Pro(3S-OH) = O=C(O)[C@H]1NCC[C@@H]1O; Hyp = O=C(O)[C@@H]1C[C@@H](O)CN1; X1 = CCC(C)CC(C)CCCCCCCCC(=O)*

Consider `CCC(C)CC(C)CCCCCCCCC(=O)N[C@H]1C[C@@H](O)[C@@H](OCCN)NC(=O)[C@@H]2[C@@H](O)CCN2C(=O)[C@H]([C@H](O)CCN)NC(=O)[C@H]([C@H](O)[C@@H](O)c2ccc(O)cc2)NC(=O)[C@@H]2C[C@@H](O)CN2C(=O)[C@H]([C@@H](C)O)NC1=O` (stereo not given in full), for which the pIC50 (usually −log10 of the IC50, conventionally taken in molar units) in experiment [1] is 9.00. For the same compound, in [2], the ED99.9 stood at 0.09 mg/kg. Besides, the MFC – broadly, the lowest tested concentration that kills the fungus rather than only halting it – is < 0.06 µg/mL in experiment [3]; 0.125 µg/mL (≈ 0.114 µM) in experiment [4]; < 0.06 µg/mL in experiment [5]; 0.125 µg/mL (≈ 0.114 µM) in [6]; < 0.06 µg/mL in experiment [9]. The compound also came in with an ED90 in experiment [7] of 0.019 mg/kg. Further, in experiment [8], the ED50 (as a rule, the dose at which the effect has come halfway, by size or by number of responders) was determined as 0.03 mg/kg.
In turn, `CCC(C)CC(C)CCCCCCCCC(=O)N[C@H]1C[C@@H](O)[C@@H](OCCN)NC(=O)[C@@H]2[C@@H](O)CCN2C(=O)[C@H]([C@H](O)CC(N)=O)NC(=O)[C@H]([C@H](O)[C@@H](O)c2ccc(O)cc2)NC(=O)[C@@H]2C[C@@H](O)CN2C(=O)[C@H]([C@@H](C)O)NC1=O` (stereo not given in full) gave a pIC50 in [1] of 7.96. The ED99.9 in experiment [2] was determined as 0.78 mg/kg. Besides, the MFC in experiment [3] stood at 0.25 µg/mL (≈ 0.226 µM); in [4], 1 µg/mL (≈ 0.902 µM); in experiment [5], 1 µg/mL (≈ 0.902 µM); in experiment [6] it was 0.125 µg/mL (≈ 0.113 µM); in experiment [9], 0.125 µg/mL (≈ 0.113 µM). Besides, in [7], the ED90 is 0.037 mg/kg. In addition, in experiment [8], the ED50 was found to be 0.06 mg/kg.
Turning to `CCC(C)CC(C)CCCCCCCCC(=O)N[C@H]1C[C@@H](O)[C@@H](O)NC(=O)[C@@H]2[C@@H](O)CCN2C(=O)[C@H]([C@H](O)CC(N)=O)NC(=O)[C@H]([C@H](O)[C@@H](O)c2ccc(O)cc2)NC(=O)[C@@H]2C[C@@H](O)CN2C(=O)[C@H]([C@@H](C)O)NC1=O` (stereo partly drawn) (X1-[Orn(4R-OH,5R-OH)]T[Hyp][hTyr(3S-OH,4S-OH)][Gln(3R-OH)][Pro(3S-OH)]; lactam 1-C), the ED99.9 in [2] worked out at 6 mg/kg. The MFC in [3] worked out at 0.125 µg/mL (≈ 0.117 µM); in [4], 2 µg/mL (≈ 1.88 µM); in experiment [5], 1 µg/mL (≈ 0.939 µM); in [6], 0.5 µg/mL (≈ 0.469 µM); in experiment [9], 0.25 µg/mL (≈ 0.235 µM). In [10], the ED50 is > 20 mg/kg. The compound also displayed an ED90 in experiment [7] of 0.15 mg/kg.
`CCC(C)CC(C)CCCCCCCCC(=O)N[C@H]1C[C@@H](O)[C@@H](O)NC(=O)[C@@H]2[C@@H](O)CCN2C(=O)[C@H]([C@H](O)CCN)NC(=O)[C@H]([C@H](O)[C@@H](O)c2ccc(O)cc2)NC(=O)[C@@H]2C[C@@H](O)CN2C(=O)[C@H]([C@@H](C)O)NC1=O` (stereo partly drawn) (X1-[Orn(4R-OH,5R-OH)]T[Hyp][hTyr(3S-OH,4S-OH)][Orn(3R-OH)][Pro(3S-OH)]; lactam 1-C) showed a negative-log IC50 (pIC50) in experiment [1] of 8.00. Further, in [2], the ED99.9 turned out to be 0.375 mg/kg. For the same compound, the MFC in experiment [3] is < 0.06 µg/mL; in experiment [4], 0.125 µg/mL (≈ 0.119 µM); in [5] it was 0.125 µg/mL (≈ 0.119 µM); in experiment [6], < 0.06 µg/mL; in [9] it was < 0.06 µg/mL. The ED90 in experiment [7] worked out at 0.037 mg/kg. For the same compound, the ED50 in experiment [8] was > 20 mg/kg.
